{"source": "the RNAGym collection of RNA variant scans (doi:10.1126/science.aae0568)", "parents": {"B1": {"name": "tRNA (parent)", "chain": "GUUCCGUUGGCGUAAUGGUAACGCGUCUCCCUCCUAAGGAGAAGACUGCGGGUUCGAGUCCCGUACGGAACG"}}, "note": "Fewer inactive variants are shown than the library holds.", "data": [{"variants_of": "B1", "assay": "yeast fitness relative to wild type (ratio to wild type); higher = fitter; tRNA-Arg(CCU), competitive growth, 37 C, YPD", "summary_of_the_method": "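Amplicons of the tRNA-Arg(CCU) gene were sequenced, 100-nucleotide paired-end, from the start population and from each end population of a pooled yeast competition. The competition, in six parallel replicates, lasted 24 hours in YPD at 37°C. Fitness relative to wild type was calculated from changes in genotype frequencies. Genotypes had to have ≥ 100 starting reads, and estimates < 0.5 were set to 0.5.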", "values": [{"variant": "A57C C60G", "yeast fitness": 0.503}, {"variant": "A57C C60U", "yeast fitness": 0.552}, {"variant": "G67C A69C", "yeast fitness": 0.651}, {"variant": "G67C A69G", "yeast fitness": 0.977}, {"variant": "C61U G67U", "yeast fitness": 0.86}, {"variant": "C61U G67A", "yeast fitness": 0.649}, {"variant": "C66U G68C", "yeast fitness": 0.779}, {"variant": "A57C C61U A65U", "yeast fitness": 0.563}, {"variant": "G63C G67C A70C", "yeast fitness": 0.778}, {"variant": "U64A G68C", "yeast fitness": 0.709}, {"variant": "U64A G68U", "yeast fitness": 0.728}, {"variant": "A57C U64C", "yeast fitness": 0.564}, {"variant": "G58C C60U C66G", "yeast fitness": "≤ 0.5"}, {"variant": "C62G C66G", "yeast fitness": 0.553}, {"variant": "C62G C66A", "yeast fitness": "≤ 0.5"}, {"variant": "C62G U64C", "yeast fitness": 0.97}, {"variant": "C62G U64A", "yeast fitness": 0.695}, {"variant": "A57U C66U G68C A69U", "yeast fitness": "≤ 0.5"}, {"variant": "C60A C62G A70C", "yeast fitness": "≤ 0.5"}, {"variant": "C61U A65G", "yeast fitness": 1.07}, {"variant": "C62U C66U G67A", "yeast fitness": 0.52}, {"variant": "A57C A69C", "yeast fitness": 0.608}, {"variant": "A57C A69G", "yeast fitness": 0.562}, {"variant": "A57U U59C", "yeast fitness": 0.569}, {"variant": "G58C C62U", "yeast fitness": 0.893}, {"variant": "G58A U59A", "yeast fitness": 1.06}, {"variant": "G56C A57U C60U", "yeast fitness": 0.698}, {"variant": "A57G C62U", "yeast fitness": 0.781}, {"variant": "G67C G68A", "yeast fitness": 0.874}, {"variant": "A57U U64A", "yeast fitness": 0.678}, {"variant": "G56A U59C", "yeast fitness": 1.05}, {"variant": "C60G C66U", "yeast fitness": 0.599}, {"variant": "C60G C66A", "yeast fitness": 0.541}, {"variant": "A57G A65C", "yeast fitness": 0.919}, {"variant": "G56A A57U", "yeast fitness": 0.882}, {"variant": "C61A G63C", "yeast fitness": 0.618}, {"variant": "C61A C62A", "yeast fitness": 0.603}, {"variant": "C61A C62U", "yeast fitness": 0.795}, {"variant": "C66A A70G", "yeast fitness": 0.764}, {"variant": "U59G A65G", "yeast fitness": 0.965}, {"variant": "U59G A65U", "yeast fitness": 0.917}, {"variant": "G68C A70G", "yeast fitness": 0.897}, {"variant": "G68C A70U", "yeast fitness": 0.899}, {"variant": "A57C G63C", "yeast fitness": 0.601}, {"variant": "A57G G67A", "yeast fitness": 0.878}, {"variant": "A57G G67U", "yeast fitness": 0.869}, {"variant": "U64C A65C", "yeast fitness": 0.891}, {"variant": "C60U C66U", "yeast fitness": 0.711}, {"variant": "C61G C62G A70C", "yeast fitness": 0.512}, {"variant": "A57U G58C", "yeast fitness": 0.636}, {"variant": "C62G A65U A69U", "yeast fitness": 0.535}, {"variant": "A57C C62U", "yeast fitness": 0.565}, {"variant": "C60A A70C", "yeast fitness": 0.621}, {"variant": "C60A A70G", "yeast fitness": 0.531}, {"variant": "G56A A65G C66U A69U", "yeast fitness": 0.573}, {"variant": "U59C C62U", "yeast fitness": 0.814}, {"variant": "G58A A65U", "yeast fitness": 1.04}, {"variant": "C61A A69G", "yeast fitness": 0.584}, {"variant": "G56U G58A", "yeast fitness": 0.589}, {"variant": "G56U G58C", "yeast fitness": 0.75}, {"variant": "A65G A70G", "yeast fitness": 0.865}, {"variant": "A65G A70U", "yeast fitness": 0.943}, {"variant": "A65C G67C", "yeast fitness": 0.782}, {"variant": "A57G A65G A69C", "yeast fitness": 0.7}, {"variant": "G63A G67A A69G", "yeast fitness": "≤ 0.5"}, {"variant": "U59A A69U", "yeast fitness": 0.817}, {"variant": "G63C A65U", "yeast fitness": 0.735}, {"variant": "G67A A70U", "yeast fitness": 0.938}, {"variant": "G67A A70G", "yeast fitness": 0.917}, {"variant": "C62U A69U", "yeast fitness": 0.955}, {"variant": "A57U G67C", "yeast fitness": 0.817}, {"variant": "U64C A69C", "yeast fitness": 0.983}, {"variant": "U64C A69U", "yeast fitness": 1.07}, {"variant": "A57G U59G", "yeast fitness": 0.941}, {"variant": "A57G U59C", "yeast fitness": 0.864}, {"variant": "C55U C62U G67C", "yeast fitness": "≤ 0.5"}, {"variant": "C62A A69G A70G", "yeast fitness": 0.614}, {"variant": "C66A A69C", "yeast fitness": 0.665}, {"variant": "U64C G68A", "yeast fitness": 0.979}, {"variant": "U64C G68C", "yeast fitness": 0.978}, {"variant": "C61U A69G A70C", "yeast fitness": 0.923}, {"variant": "A65U G68A", "yeast fitness": 0.729}, {"variant": "G58A C60U A70G", "yeast fitness": 0.702}, {"variant": "C61A G67A", "yeast fitness": 0.582}, {"variant": "C62G G68C A70G", "yeast fitness": "≤ 0.5"}, {"variant": "G56A C61U", "yeast fitness": 0.994}, {"variant": "C60G C61A A69G", "yeast fitness": 0.586}, {"variant": "G56A G68A", "yeast fitness": 1.04}, {"variant": "G56U A65G", "yeast fitness": 0.615}, {"variant": "G58A A69C", "yeast fitness": 0.955}, {"variant": "G58A A69G", "yeast fitness": 1.15}, {"variant": "G63C U64C", "yeast fitness": 0.969}, {"variant": "C62U C66A", "yeast fitness": 0.686}, {"variant": "C62U C66G", "yeast fitness": 0.731}, {"variant": "G67U A70G", "yeast fitness": 0.822}, {"variant": "G56A C66G", "yeast fitness": 0.689}, {"variant": "A57G C61A", "yeast fitness": 0.688}, {"variant": "C55U G68C", "yeast fitness": 0.702}, {"variant": "C55U G68U", "yeast fitness": 0.64}, {"variant": "C55U G68A", "yeast fitness": 0.765}, {"variant": "C55U C66U", "yeast fitness": 0.667}, {"variant": "G58C C61U", "yeast fitness": 0.887}, {"variant": "C61G A65G C66U A69G", "yeast fitness": 0.646}, {"variant": "G58U C66A A70C", "yeast fitness": 0.665}, {"variant": "C55U A57U U64G", "yeast fitness": 0.585}, {"variant": "G56A C62A", "yeast fitness": 0.697}, {"variant": "G56A C62G", "yeast fitness": 0.643}, {"variant": "G67U A69G", "yeast fitness": 1.05}, {"variant": "G56A G63A", "yeast fitness": 0.726}, {"variant": "A57U C66U", "yeast fitness": 0.583}, {"variant": "G63A A69U", "yeast fitness": 0.856}, {"variant": "U59C A69U", "yeast fitness": 1.02}, {"variant": "C61A C66G", "yeast fitness": 0.572}, {"variant": "C61U A65G G68A", "yeast fitness": 0.705}, {"variant": "C62G A65G A70U", "yeast fitness": "≤ 0.5"}, {"variant": "C60G G68C", "yeast fitness": 0.603}, {"variant": "G58C U59C A69U", "yeast fitness": 0.679}, {"variant": "U59A G67A", "yeast fitness": 0.799}, {"variant": "C60A C66U G68C", "yeast fitness": "≤ 0.5"}, {"variant": "G58A C61G", "yeast fitness": 0.668}, {"variant": "C60A A65G", "yeast fitness": 0.573}, {"variant": "C62A A70G", "yeast fitness": 0.674}, {"variant": "G58A G68A", "yeast fitness": 0.899}, {"variant": "A57U C62U C66U", "yeast fitness": 0.613}, {"variant": "C55G U59A", "yeast fitness": 0.677}, {"variant": "U64C A70G", "yeast fitness": 0.844}, {"variant": "U64C A70U", "yeast fitness": 0.953}, {"variant": "G56C U59A", "yeast fitness": 0.663}, {"variant": "C61G C62A", "yeast fitness": 0.503}, {"variant": "C61G C62G", "yeast fitness": 0.741}, {"variant": "C62U G63C A70C", "yeast fitness": "≤ 0.5"}, {"variant": "G56C G67C", "yeast fitness": 0.696}, {"variant": "A57U A70C", "yeast fitness": 0.7}, {"variant": "G56A A69C", "yeast fitness": 1.04}, {"variant": "G63A U64A", "yeast fitness": 0.864}, {"variant": "C62G A69U", "yeast fitness": 0.839}, {"variant": "C62G A69G", "yeast fitness": 0.819}, {"variant": "C62U G63C", "yeast fitness": 0.752}, {"variant": "C62U G63A", "yeast fitness": 0.719}, {"variant": "C55U A70G", "yeast fitness": 0.705}, {"variant": "A57U G58A A65U", "yeast fitness": 0.621}, {"variant": "A65G C66G G68A", "yeast fitness": 0.575}, {"variant": "C60A C61U G63C C66U", "yeast fitness": "≤ 0.5"}, {"variant": "C61U G63C", "yeast fitness": 0.565}, {"variant": "U59C A70U", "yeast fitness": 1.01}, {"variant": "U59C A70C", "yeast fitness": 0.897}, {"variant": "C60U U64C", "yeast fitness": 0.833}, {"variant": "A57U A65U G68C", "yeast fitness": "≤ 0.5"}, {"variant": "U59C C61U", "yeast fitness": 0.839}, {"variant": "G58C C66G", "yeast fitness": 0.711}, {"variant": "G58C C66A", "yeast fitness": 0.717}, {"variant": "A57U A65U G68C A69G", "yeast fitness": "≤ 0.5"}, {"variant": "G56A G58C C61G", "yeast fitness": 0.707}, {"variant": "A69U A70U", "yeast fitness": 1.03}, {"variant": "A69U A70G", "yeast fitness": 0.871}, {"variant": "C62U G68A", "yeast fitness": 0.838}, {"variant": "A57U A65U", "yeast fitness": 0.618}, {"variant": "C66U A70C", "yeast fitness": 0.895}, {"variant": "C55G U59C C60U G67U", "yeast fitness": 0.548}, {"variant": "C60A A69U", "yeast fitness": 0.746}, {"variant": "C60A A69C", "yeast fitness": 0.752}, {"variant": "G58A G67A", "yeast fitness": 0.851}, {"variant": "C61U C66G", "yeast fitness": 0.706}, {"variant": "C61U C66U", "yeast fitness": 0.929}]}]}
